# Published values pooled from the literature.
# Each line is one published result; the experiments were not run side by side.
# Target: Insulin receptor-related protein (INSRR, Homo sapiens, UniProt P14616)
Compound,read-out,action,technique,concentration,measurement,value
CN(C)c1ncnc(-c2ccc3nc(Nc4cc(CN5CCN(C(=O)CC(F)(F)F)CC5)ccn4)[nH]c3c2)c1Cl,cell-free assay,,competition with immobilised ligand,1 µM,remaining binding,95%
Cc1cc(NC(=O)c2cccc3cc(-c4cccc5[nH]nc(N)c45)ccc23)ccc1F,enzyme activity,inhibitor,,0.1 µM,activity vs control,106%
CN1CC(Oc2cnc(C#N)cc2-c2ccn3nc(NC(=O)C4CC4)cc3c2)C1,enzyme activity,inhibitor,,1 µM,inhibition,-4%
Cc1ccc(Nc2nccc(N(C)c3ccc4c(C)n(C)nc4c3)n2)cc1S(N)(=O)=O,enzyme activity,inhibitor,,10 µM,inhibition,41%
CC(C)(O)[C@H]1CC[C@H](Nc2ccc3ncc(-c4cccc(C(F)(F)F)c4)n3n2)CC1,enzyme activity,inhibitor,,1 µM,remaining activity,77%
COc1cc(Nc2cnc(C#N)c(O[C@H](C)CN(C)C)n2)ncc1-c1cnn(C)c1,enzyme activity,inhibitor,radiometric,10 µM,remaining activity,89%
CNC(=O)c1cc(Oc2ccc(NC(=O)Nc3ccc(Cl)c(C(F)(F)F)c3)cc2)ccn1,enzyme activity,inhibitor,,0.3 µM,inhibition,-25%
CC1=C(C#N)C(c2ccc3c(c2)c(NC(=O)c2ccccc2C)nn3C)C(C#N)=C(C)N1,cell-free assay,,competition with immobilised ligand,1 µM,remaining binding,100%
CC(C)(C)c1nc2c(s1)c1nc(N)ncc1c1ccc(NS(=O)(=O)c3c(F)cccc3F)c(F)c12,enzyme activity,inhibitor,radiometric,1 µM,remaining activity,107%
O=C(Nc1cnn(-c2csc(C(=O)NC3COC3)c2)c1)Nc1c(F)cccc1Cl,enzyme activity,inhibitor,,5 µM,remaining activity,75.9%
COc1cc(-c2cn(C3CCc4c(F)cccc4N(CC(F)(F)F)C3=O)nn2)ccc1-n1cnc(C)c1 (stereo not shown),cell-free assay,,competition with immobilised ligand,1 µM,remaining binding,100%
Cn1c(=O)n(-c2ccc(C(C)(C)C#N)cc2)c2c3cc(-c4cnc5ccccc5c4)ccc3ncc21,enzyme activity,inhibitor,,10 µM,remaining activity,80%
O=C(Nc1cnn(-c2csc(C(=O)NC3COC3)c2)c1)Nc1ccccc1Cl,enzyme activity,inhibitor,,5 µM,remaining activity,96%
CC(C)CC(=O)N1CCc2nc(-c3ccc(Br)cc3)nc(N(C)Cc3ccccc3)c2C1,cell-free assay,,competition with immobilised ligand,0.1 µM,remaining binding,100%
Nc1nc(NC2CCCCC2)sc1C(=O)c1ccccc1,enzyme activity,inhibitor,,10 µM,remaining activity,25%
COc1cc(Cl)c(C(=O)N[C@@H](CN[C@H]2CC[C@@H](N)CC2)Cc2ccc(C#N)cc2)cc1-c1ccc(CN[C@H](C)c2ccc(C)cc2)o1,enzyme activity,inhibitor,,1 µM,remaining activity,98%
CC(=O)N1CCC(c2ccc(C(=O)NC(=N)N)cc2C(F)(F)F)CC1,cell-free assay,,competition with immobilised ligand,1 µM,remaining binding,100%
Cc1cnc(NC2CCOCC2)nc1-n1cnc(C(=O)NC(CN)c2cc(F)cc(Cl)c2)c1 (stereo not shown),enzyme activity,inhibitor,radiometric,1 µM,remaining activity,70%
Cc1ccc(C(=O)Nc2ccc(CN3CCN(C)CC3)c(C(F)(F)F)c2)cc1C#Cc1cnc2cccnn12,cell-free assay,,,23.5 nM,remaining signal,100%
O=C1Nc2ccc(Cl)cc2C1=Cc1cc(Cl)c(O)c(Cl)c1,cell-free assay,,,0.5 µM,remaining signal,100%
CC(=O)c1c(NS(C)(=O)=O)c2cc(-c3ccc(Cl)cc3)c(-c3ccc(Cl)cc3Cl)nc2n(C)c1=O,cell-free assay,,competition with immobilised ligand,1 µM,remaining binding,93%
O=C1NC(=O)c2cc(Nc3ccc(F)cc3)c(Nc3ccc(F)cc3)cc21,cell-free assay,,,0.5 µM,remaining signal,111%
COc1cc2ncnc(Nc3ccc(Oc4ccccc4)c(C)c3C)c2cc1OC,enzyme activity,inhibitor,,1 µM,inhibition,2%
CN([C@@H]1CCc2c(CC(=O)O)c3cc(S(C)(=O)=O)ccc3n2C1)S(=O)(=O)c1ccc(F)cc1,cell-free assay,,competition with immobilised ligand,1 µM,remaining binding,100%
CCN(CC)CCNC(=O)c1c(C)[nH]c(/C=C2\C(=O)Nc3ccc(F)cc32)c1C,enzyme activity,inhibitor,,10 µM,inhibition,78%
COc1cc(/C=C/C(=O)CC(=O)/C=C/c2ccc(O)c(OC)c2)ccc1O,enzyme activity,inhibitor,,1 µM,activity vs control,84%
CN(C)CC#Cc1ccc(OCCCc2sc(N3CCc4cccc(C(=O)Nc5nc6ccccc6s5)c4C3)nc2C(=O)O)c(F)c1,cell-free assay,,competition with immobilised ligand,1 µM,remaining binding,90%
FC(F)c1nc2ccccc2n1-c1nc(N2CCOCC2)nc(N2CCOCC2)n1,enzyme activity,inhibitor,,10 µM,remaining activity,88%
